In ChEMBL document CHEMBL1138319, “Synthesis and pharmacological evaluation of fluorescent and photoactivatable analogues of antiplasmodial naphthylisoquinolines” (J Med Chem, 2007):
The source made the active and inactive calls. The rule behind the calls is not given here.

Legend:
[1] = target: T1, Falcipain 2 (Plasmodium falciparum) (UniProt Q9N6S8); assay: Inhibition of Plasmodium falciparum recombinant cysteine protease falcipain-2
T1 sequence (whole entry): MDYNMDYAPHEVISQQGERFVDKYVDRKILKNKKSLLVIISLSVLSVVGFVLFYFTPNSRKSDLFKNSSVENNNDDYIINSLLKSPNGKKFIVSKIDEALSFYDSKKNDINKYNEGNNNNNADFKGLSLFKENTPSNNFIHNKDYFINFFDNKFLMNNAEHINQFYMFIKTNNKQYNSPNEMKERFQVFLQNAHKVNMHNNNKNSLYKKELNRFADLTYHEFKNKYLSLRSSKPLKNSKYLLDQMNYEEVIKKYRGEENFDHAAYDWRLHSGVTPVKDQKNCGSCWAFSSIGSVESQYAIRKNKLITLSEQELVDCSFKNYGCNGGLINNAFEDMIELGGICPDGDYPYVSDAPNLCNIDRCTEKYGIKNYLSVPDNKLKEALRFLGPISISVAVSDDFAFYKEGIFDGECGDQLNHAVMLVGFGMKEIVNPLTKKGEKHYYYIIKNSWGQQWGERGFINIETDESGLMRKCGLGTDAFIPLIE

[2] = tested on: Plasmodium falciparum; assay: Antiplasmodial activity against Plasmodium falciparum in human red blood cells after 4 hrs; assay type: functional, organism-based
[3] = tested on: L6; assay: Cytotoxicity against rat L6 cells; assay type: cell-based
In short: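 L-6 rat skeletal myoblast cell line; cytotoxicity values reported in µM.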

SMILES	Activity [1]	IC50 [2]	IC50 [3]
COc1cccc2c(-c3ccc4c(c3O)[C@@H](C)N[C@H](C)C4)c(C)cc(OC)c12 [DIONCOPHYLLINE A]	inactive	381 nM	29100 nM
COc1cccc2c(-c3cc(CCCOC(=O)N([C@@H](Cc4ccc(OCc5ccc(C(=O)c6ccccc6)cc5)cc4)C(=O)O)S(=O)(=O)c4cccc5c(N(C)C)cccc45)c4c(c3O)[C@@H](C)N[C@H](C)C4)c(C)cc(OC)c12	–	960 nM	69500 nM
COc1cccc2c(-c3cc(CNCCCCCCNS(=O)(=O)c4cccc5c(N(C)C)cccc45)c4c(c3O)[C@@H](C)N[C@H](C)C4)c(C)cc(OC)c12	–	602 nM	16500 nM
COc1cccc2c(-c3cc(CCCO)c4c(c3O)[C@@H](C)N[C@H](C)C4)c(C)cc(OC)c12	–	2420 nM	99000 nM
COC(=O)/C=C/c1cc(-c2c(C)cc(OC)c3c(OC)cccc23)c(OCc2ccccc2)c2c1C[C@@H](C)N(Cc1ccccc1)[C@@H]2C	–	190 nM	> 140000 nM
COc1cc([C@@H]2c3cc4c(cc3[C@H](O)[C@H]3COC(=O)[C@H]23)OCO4)cc(OC)c1OC [PODOFILOX]	–	–	7 nM
COc1cccc2c(-c3cc(CNCCCCCCNS(=O)(=O)c4cccc5c(N(C)C)cccc45)c4c(c3OCc3ccccc3)[C@@H](C)N(Cc3ccccc3)[C@H](C)C4)c(C)cc(OC)c12	–	45 nM	2500 nM
